C2C12 statin: suppressors of simvastatin-induced myotoxicity in C2C12 myotubes. ATP luminescence, 48 h; scaled: DMSO 0, geranylgeraniol control 100. rescue of ATP level, % at 7.49 µM. 330,000 tested, 0.78% active. AID 602340;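 active = mean ATP rescue above about 67%, or every replicate alone reaching that limit, limit read from the data, passing the limit was not always enough; inconclusive = no clear call, values can overlap the other calls; inactive = mean under the limit and some replicate under it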;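 also: myotubes were challenged with 10 µM simvastatin during compound exposure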
PGC1a acetyl inh: modulators of PGC1a acetylation | U2OS PGC1a acetylation, AlphaScreen anti-acetyl-lysine; with virally co-expressed GCN5 acetyltransferase | inhibition, % at 15.6 µM | 350,000 tested, 0.17% active | AID 651687;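 active = every replicate shows inhibition of at least 40%; inconclusive = mean inhibition at least 40% but some replicate below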;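 also: 0% = neutral control wells and 100% = positive control wells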
Rtt109 HAT inh: inhibitors of Candida albicans Rtt109/Vps75 histone acetyltransferase; purified Rtt109/Vps75, ThioGlo CoA-SH fluorescence, 4 h; AID 540336; 330,000 tested, 0.16% active; inhibition, % at 34.9 µM;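 active = inhibition of at least 50% in every replicate; inconclusive = best replicate reaches 50% inhibition but some replicates fall short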
Target sequence (Q5AAJ8 whole entry, looked up): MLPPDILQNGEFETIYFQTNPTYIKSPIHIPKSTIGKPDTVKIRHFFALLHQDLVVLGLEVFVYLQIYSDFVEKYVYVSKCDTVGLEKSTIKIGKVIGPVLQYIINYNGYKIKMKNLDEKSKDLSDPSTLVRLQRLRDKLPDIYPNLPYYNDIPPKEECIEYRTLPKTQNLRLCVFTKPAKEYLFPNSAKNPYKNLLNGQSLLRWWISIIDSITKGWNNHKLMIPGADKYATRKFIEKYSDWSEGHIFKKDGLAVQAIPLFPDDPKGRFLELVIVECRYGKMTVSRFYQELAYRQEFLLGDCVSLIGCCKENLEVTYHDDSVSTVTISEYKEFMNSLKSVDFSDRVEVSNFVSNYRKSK
ERAP1 HTS inh: ERAP1 (human) enzyme inhibition. AID 652197. 340,000 tested, 0.15% active. recombinant ERAP1, Leu-AMC fluorescence, 60 min. Q9NZ08. inhibition, % at 10.7 µM;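 active = mean replicate inhibition of at least 30%, or all replicates individually reaching that 30% level; inactive = mean below 30% and not every replicate reaching it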;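 also: 0% = neutral control wells and 100% = L-leucinethiol positive control wells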
S100A4 inh HTS: S100A4-myosin IIA interaction inhibition | P26447 | S100A4/TAMRA-MyoIIA peptide fluorescence polarization | inhibition, % at 10.7 µM | 360,000 tested, 0.14% active | AID 652163;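 active = mean inhibition of at least 70% across replicates, with every replicate also reaching that level; inconclusive = mean inhibition reaches 70% but some replicates fall short; inactive = mean inhibition below 70%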
Target sequence (P26447 whole entry, looked up): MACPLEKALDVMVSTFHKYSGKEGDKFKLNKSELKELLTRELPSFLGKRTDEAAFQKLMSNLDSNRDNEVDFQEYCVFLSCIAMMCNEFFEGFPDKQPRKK
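Test system: S100A4 monomer protein; Medium: HEPES pH 7.2 with CaCl2, KCl, NaCl, DTT, Triton; Probe or stimulus: TAMRA-labelled myosin IIA heavy-chain peptide probe, 5 nM; Doses: one dose per compound; Times: polarization read 5 min after assay mix addition, stable 5–60 min; Benchmarks: neutral control DMSO, positive control TFP.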
* = called active by the depositor; ? = inconclusive; nt = not tested or not shown; ! = not confirmed by another sample. A selection: hits, their analogues and other compounds. The true share with any hit is near 0.98%.

SMILES | C2C12 statin | PGC1a acetyl inh | Rtt109 HAT inh | ERAP1 HTS inh | S100A4 inh HTS
O=S(=O)(c1cccs1)N1CCCCN2[C@@H](CO)[C@H](c3ccc(Br)cc3)[C@@H]2C1 | 4 | -2 | nt | -1 | -9
C[C@@H]1CN([C@@H](C)CO)C(=O)CCCn2nncc2CO[C@H]1CN(C)S(=O)(=O)c1ccc(Cl)cc1 | 10 | 97*! | nt | 6 | -5
c1ccc(N2CCN(c3ccccc3)C2c2ccncc2)cc1 | 20 | 91* | -3 | -4 | -2
C[C@H](CO)N1C[C@H](C)[C@H](CN(C)Cc2ccc(Oc3ccccc3)cc2)OCc2cn(nn2)CCCC1=O | 1 | -3 | nt | -1 | 3
COc1ccc(CN(CCC#N)C(=S)NC(=O)c2ccccc2)cc1 | 114* | -2 | 7 | nt | nt
C[C@H]1CN([C@@H](C)CO)C(=O)Cc2cc(NC(=O)Cc3cn(C)c4ccccc34)ccc2O[C@@H]1CN(C)Cc1ccc(Cl)c(Cl)c1 | 142* | -8 | nt | 1 | -2
CCOC(=O)CN1CC23C=CC(O2)C(C(=O)NC2CCCCC2)C3C1=O (stereo not drawn) | 108* | 16 | -14 | nt | nt
N#C[C@@H]1[C@H](c2ccccc2-c2ccccc2)[C@H](CO)N1C(=O)NC1CCCCC1 | nt | -26 | nt | -1 | 16
Fc1ccc(NC(=S)Nc2ccc(Br)cc2)cc1 | -81 | 1 | 55* | nt | nt
COCCNCC(=O)NC12CC3CC(CC(C3)C1)C2 | 117* | 2 | 5 | nt | nt
C[C@H]1CN([C@@H](C)CO)C(=O)c2cc(C3=CCCCC3)cnc2O[C@@H]1CN(C)C(=O)c1cccnc1 | 5 | -3 | nt | -1 | 15
O=C(Nc1nc(-c2ccccn2)cs1)c1ccccc1-n1cnnn1 | -26 | 43* | 1 | -4 | -3
CC(C)c1ccc(NC(=O)COc2ccc(S(=O)(=O)N3CCOCC3)cc2)cc1 | 4 | 3 | 6 | nt | nt
CC[n+]1c(C)sc2cc(OC)ccc21 | nt | nt | 2 | 30* | -11
Cc1ccc(S(=O)(=O)CCC(=O)Nc2cccc(Cl)c2)cc1 | 108* | -7 | 3 | -1 | -5
CCOCCc1nnc(NC(=O)CCc2ccccc2)s1 | nt | nt | -1 | 1 | 2
COc1ccc(NC(=O)N(C)C[C@H]2Oc3c(NC(=O)NC(C)C)cccc3C(=O)N([C@H](C)CO)C[C@@H]2C)cc1 | 96* | -20 | 5 | 1 | -3
Clc1ccc(/C=N/c2c(-c3ccco3)nc3ccccn23)cc1 | -3 | -5 | -10 | nt | nt
CCc1cc2c(=O)c(-c3nc4ccccc4n3C)c(C)oc2c(CN(CC)CC)c1O | -1 | -6 | -11 | nt | nt
Cc1nnc(-c2ccccc2)c(=O)n1/N=C/c1c(O)ccc2ccccc12 | 84* | 64* | 22 | nt | nt
CCCC(=O)Nc1ccc2c(c1)OC[C@H](C)N(Cc1ccc(-c3ccccn3)cc1)C[C@@H](C)[C@H](OC)CN(C)C2=O | 27 | -32 | nt | -3 | 18
Cc1sc2c3ccsc3ccc2[n+]1C | nt | 7 | 115* | 23 | -3
CCn1c(CN2c3ccccc3Sc3ccccc32)n[nH]c1=S | 86* | -2 | 10 | -3 | -1
COc1ccccc1C(=O)Nc1ccc2c(c1)OC[C@H](C)N(CC1CC1)C[C@H](C)[C@H](OC)CN(C)C2=O | -27 | -4 | nt | nt | nt
COc1ccc(CN(C)C[C@@H]2OCCCC[C@@H](C)Oc3ccc(NC(=O)Cc4ccccc4)cc3C(=O)N([C@H](C)CO)C[C@H]2C)cc1 | nt | 12 | nt | nt | nt
SMILES | C2C12 statin | PGC1a acetyl inh | Rtt109 HAT inh | ERAP1 HTS inh | S100A4 inh HTS
COc1ccccc1N1CCN(Cc2nc3ccsc3c(=O)[nH]2)CC1 | 126* | 4 | -7 | nt | nt
CC(Sc1nncn1C)C(=O)Nc1ccc(Cl)cn1 (stereo not drawn) | nt | nt | 3 | 1 | 7
O=S(=O)(N[C@@H]1CC[C@@H](CCn2cc(-c3cccc(F)c3)nn2)O[C@H]1CO)c1ccc(F)cc1 | -1 | -27 | nt | -2 | 9
COc1ccc(NC(=O)Nc2ccc3c(c2)[C@@H]2C[C@@H](CC(=O)NC4CCCCC4)O[C@H](CO)[C@@H]2O3)cc1 | -3 | -2 | nt | 0 | 4
Cc1c(C(=O)Oc2cccc3ccccc23)cnn1-c1ccccc1 | 100* | -11 | -3 | nt | nt
Cc1nc([N+](=O)[O-])c(Br)n1CC(=O)c1ccc(Br)cc1 | 3 | 64* | -2 | nt | nt
COCCNC(=O)CCc1c(C)nc2c(c(C)nn2-c2ccc(C)cc2)c1C | -5 | nt | 22 | 3 | 1
Cn1ncc(Cl)c1C(=O)Nc1cccnc1 | 101* | 7 | -4 | nt | nt
C[C@@H]1CN([C@@H](C)CO)C(=O)c2cc(NC(=O)NC3CCCCC3)ccc2O[C@@H](C)CCCCO[C@H]1CN(C)C | 12 | -1 | nt | -4 | -1
CCC(NS(=O)(=O)c1ccc(C)cc1)C(=O)Nc1ccc(NC(C)=O)cc1 (stereo not drawn) | 138* | 2 | 17 | nt | nt
CCOc1ccc(C=NNc2ccc(S(=O)(=O)Nc3ccccc3C(=O)O)cc2[N+](=O)[O-])cc1 | 4 | 0 | -2 | -9 | 0
C[C@@H]1CN([C@H](C)CO)C(=O)Cc2cc(NS(=O)(=O)c3ccc(Cl)cc3)ccc2O[C@@H]1CN(C)CC1CCCCC1 | 49 | 4 | nt | -5 | -1
CCCN(C)C[C@@H]1Oc2cc(C#CC(C)(C)O)ccc2S(=O)(=O)N([C@@H](C)CO)C[C@@H]1C | 12 | -6 | nt | 1 | 4
C[C@@H]1CN([C@H](C)CO)S(=O)(=O)c2ccc(C3=CCCC3)cc2O[C@@H]1CN(C)S(C)(=O)=O | -6 | -10 | nt | nt | nt
O=C1OCCN1N1CCOC1=O | 113* | -5 | -5 | 0 | -3
O=c1c2c3c(sc2nc2n1CCCS2)CCCC3 | 114* | 4 | -30 | nt | nt
C[C@@H]1CN([C@@H](C)CO)C(=O)Cc2cc(NC(=O)Nc3ccc(F)cc3)ccc2O[C@H]1CN(C)C(=O)Nc1ccc2c(c1)OCO2 | -13 | 6 | nt | 0 | 3
COCC(=O)Nc1ccc2c(c1)OC[C@H](C)N(Cc1ccccc1OC)C[C@H](C)[C@@H](OC)CN(C)C2=O | nt | 8 | nt | -2 | 10
COc1cc(/C=N/NC(=O)c2ccc(CN3C(=O)c4cccc5cccc3c45)cc2)cc(OC)c1O | 87* | -5 | 1 | nt | -4

Source: PubChem BioAssay
